Active and inactive are the calls of the source.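 How the source made its calls: active means cytotoxic IC50, the dose that kills half the cells, at 20 µM or lower; inactive means the rest.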

For this experiment, the system named is CHO-CHOP cells viability, ATPLite luminescence, 6 h. Put plainly: cytotoxicity in CHO-CHOP reporter cells, SAR follow-up, cytotoxicity control for UPR apoptotic arm activator project, cell-based, 6 h exposure, ATPLite luminescence (AID 588557). The method, boiled down: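 Assay system: CHO-CHOP reporter cells / Input: 500 cells per well / Buffer or medium: F12 medium with 10% fetal bovine serum / Compound: dose response, DMSO ≤1% final / Times: 16–18 h pre-dosing growth, then 6 h exposure at 37 °C / Technique: ATPLite 1-Step luminescence / Benchmarks: tunicamycin 10 µg/mL final as positive control, DMSO alone as negative control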
For `O=C(Nc1nc2c(F)c(F)ccc2s1)c1ccccn1`, the IC50 was 15.1 µM.
To `O=C(Nc1nc2c(Cl)cc(Cl)cc2s1)c1ccccn1` belongs > 80 µM (inactive); to `O=C(Nc1nc2c(F)cc(F)cc2s1)c1ccccn1`, 9.57 µM.
The value for `O=C(Nc1ccc(S(=O)(=O)N2CCOCC2)cc1)c1ccc([N+](=O)[O-])s1` was > 80 µM (inactive).
To `O=C(Nc1nc2c(F)cccc2s1)c1ccccn1` belongs 4.42 µM; to `O=C(Nc1nc2ccc(Cl)cc2s1)c1ccccn1`, 3.84 µM; to `O=C(Nc1nc2cc(F)cc(F)c2s1)c1ccccn1`, 8.88 µM.
Turning to `CC1CCN(S(=O)(=O)c2ccc(NC(=O)c3ccc([N+](=O)[O-])o3)cc2)CC1`, the IC50 was > 80 µM (inactive).
For the compound `O=C(Nc1ccc(S(=O)(=O)N2CCOCC2)cc1)c1ccc([N+](=O)[O-])o1`, the IC50 was > 80 µM (inactive).
Consider `O=C(Nc1ccc(S(=O)(=O)N2CCCCC2)cc1)c1ccc([N+](=O)[O-])o1`, for which the IC50 was > 80 µM (inactive).
The value for `Cc1cc(C)c2nc(NC(=O)c3ccccn3)sc2c1` was 16.2 µM; that for `O=C(Nc1nc2c(F)ccc(F)c2s1)c1ccccn1` was 23.6 µM (inactive); that for `O=C(Nc1ccc(S(=O)(=O)N2CCCC2)cc1)c1ccc([N+](=O)[O-])o1` was 74.6 µM (inactive).
Consider `O=C(Nc1ccc(S(=O)(=O)N2CCC(Cl)CC2)cc1)c1ccc([N+](=O)[O-])o1`, for which the IC50 was > 80 µM (inactive).
The value for `O=C(Nc1nc2ccc(F)c(F)c2s1)c1ccccn1` was 13.4 µM; that for `O=C(Nc1ccc(S(=O)(=O)c2ccccc2)cc1)c1ccc([N+](=O)[O-])o1` was > 80 µM (inactive).
The value for `O=C(Nc1nc2cccc(F)c2s1)c1ccccn1` was 7.07 µM; that for `O=C(Nc1nc2cc(F)c(F)cc2s1)c1ccccn1` was 8.4 µM; that for `CC(C)(C)C1CCN(S(=O)(=O)c2ccc(NC(=O)c3ccc([N+](=O)[O-])o3)cc2)CC1` was > 80 µM (inactive).
On to `O=C(Nc1ccc(S(=O)(=O)N2CCNCC2)cc1)c1ccc([N+](=O)[O-])o1`, for which the IC50 was > 80 µM (inactive).
To `O=C(Nc1nc2ccc(F)cc2s1)c1ccccn1` belongs 4.52 µM.
The value for `CC1CN(S(=O)(=O)c2ccc(NC(=O)c3ccc([N+](=O)[O-])o3)cc2)CC(C)O1` (stereo not given) was > 80 µM (inactive).
The value for `O=C(Nc1ccc(S(=O)(=O)C2CCOCC2)cc1)c1ccc([N+](=O)[O-])o1` was > 80 µM (inactive); that for `CC1(C)CCN(S(=O)(=O)c2ccc(NC(=O)c3ccc([N+](=O)[O-])o3)cc2)CC1` was > 80 µM (inactive).
On to `O=C(Nc1ccc(S(=O)(=O)C2CCCCC2)cc1)c1ccc([N+](=O)[O-])o1`, for which the IC50 was > 80 µM (inactive).
On to `O=C(Nc1nc2cc(F)ccc2s1)c1ccccn1`, for which the IC50 was 2.7 µM.
To `O=C(Nc1ccc(S(=O)(=O)N2CCC3(CCCCC3)CC2)cc1)c1ccc([N+](=O)[O-])o1` belongs > 80 µM (inactive); to `O=C(Nc1ccc(S(=O)(=O)N2CCC(O)CC2)cc1)c1ccc([N+](=O)[O-])o1`, > 80 µM (inactive); to `O=C(Nc1ccc(S(=O)(=O)N2CCC(F)CC2)cc1)c1ccc([N+](=O)[O-])o1`, > 80 µM (inactive).
To `O=C(Nc1nc2ccc(C(F)(F)F)cc2s1)c1ccccn1` belongs 4.63 µM.

In general, IC50 refers to the concentration at which inhibition is half-maximal.
